Published values gathered from unrelated publications.
Protocols differ between the studies behind these lines.
Matrix: plasma
Route: intravenous

[2H]c1cc(C)c(NC(=O)c2cnc(Nc3cc(N4CCC(O)CC4)nc(C)n3)s2)c(Cl)c1 has a clearance of 33.3 mL/min/kg (male Sprague-Dawley rat; 1 mg/kg).
COc1cc(-c2cc(C(C)=O)n3ccccc23)c(OC)cc1Cn1ccnc1 has a clearance of 20.1 mL/min/kg (male Sprague-Dawley rat; 5 mg/kg).
With C[C@H]1CN(c2ccc(C3CCC(=O)NC3=O)cc2F)CCN1CC12CCC(NS(=O)(=O)c3ccc(Nc4ncc(C(F)(F)F)c(N5CCC[C@](C)(O)C5)n4)c(F)c3)(CC1)CO2 (stereo partly drawn) the clearance was 18 mL/min/kg (rat; 2 mg/kg).
COc1ccc(-c2coc3cc(O)cc(O)c3c2=O)cc1 gave a clearance of 48.9 mL/min/kg (rat; 2 mg/kg).
The clearance of CNS(=O)(=O)c1ccc(Nc2ncc3cc(Cl)c(=O)n(C4CCCC4)c3n2)c(C)c1 is reported as 50 mL/min/kg (rat; 2 mg/kg).
Cc1nc(Nc2ncc(C(=O)Nc3c(C)cccc3Cl)s2)cc(N2CCN(CCO)CC2)n1 has a clearance of 21.7 mL/min/kg (male Sprague-Dawley rat; 1 mg/kg).
For COc1ccc(N(Cc2csc(-c3ccccc3)n2)C(=O)CCCCCC(=O)NO)cc1, the clearance was 6810 mL/min/kg (female Sprague-Dawley rat; 5 mg/kg).
The clearance of O=C1CCC(N2Cc3cc(C4CCN(Cc5ccccc5)CC4)ccc3C2=O)C(=O)N1 (stereo not drawn) is reported as 51.4 mL/min/kg (male Sprague-Dawley rat; 1 mg/kg).
For Cc1nc(Nc2ncc(C(=O)Nc3c(C)cccc3Cl)s2)cc(N2CC[C@H](N)C2)n1, the clearance was 51.7 mL/min/kg (male Sprague-Dawley rat; 1 mg/kg).
With O=c1c(NCCc2cccc(Cl)c2)c(Nc2ccc(Cl)cc2)c1=O the clearance was 29.3 mL/min/kg (male Sprague-Dawley rat; 1 mg/kg).
Cc1cc(S(=O)(=O)NC2CC(N3CCN(CC4CCN(c5cccc6c5n(C)c(=O)n6C5CCC(=O)NC5=O)CC4)C4(CC4)C3)C2)ccc1Nc1ncc(C(F)(F)F)c(N2CCC[C@](C)(O)C2)n1 (stereo partly drawn) gave a clearance of 35 mL/min/kg (rat; 2 mg/kg).
C=CCn1c(=O)c2cnc(Nc3ccc(N4CCN(C)CC4)cc3)nc2n1-c1ccc2c(n1)[C@@](O)(CC)CC2 has a clearance of 33 mL/min/kg (rat; 3 mg/kg).
